Results taken from ChEMBL document CHEMBL4138070, “Synthesis and biological evaluation of (-)-kunstleramide and its derivatives” (Medchemcomm, 2017).

Legend:
Assay type in all cases: functional, cell-based
[1] = system: HeLa; assay: Antiproliferative activity in human HeLa cells assessed as reduction in cell number incubated for 48 hrs by SRB assay
Outline: (§1)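 Cell lines from ATCC, kept in DMEM with 10% FBS and 1% penicillin–streptomycin at 37 °C under 5% CO2. Seeded from 5×10^4 cells/ml suspension, grown 24 h, then treated with 1, 10, 50 and 100 μM for 48 h. Fixed with cold 10% TCA 1 h at 4 °C, stained with 0.057% SRB, dye dissolved in 10 mM Tris, read at 510 nm. IC50 is 50% cell-number decrease versus untreated control, from regression.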

[2] = system: MCF7; assay: Antiproliferative activity in human MCF7 cells assessed as reduction in cell number incubated for 48 hrs by SRB assay; settings: MCF7, 48 h; outline: as §1
[3] = system: IMR-32; assay: Antiproliferative activity in human IMR32 cells assessed as reduction in cell number incubated for 48 hrs by SRB assay; settings: IMR-32, 48 h; outline: as §1
[4] = system: A549; assay: Antiproliferative activity in human A549 cells assessed as reduction in cell number incubated for 48 hrs by SRB assay; settings: A549, 48 h; outline: as §1

Row | SMILES | IC50 [1] [µM] | IC50 [2] [µM] | IC50 [4] [µM] | IC50 [3] [µM]
1 | COc1ccc(C[C@@H](O)/C=C/C=C/C(=O)N2CCN(C(c3ccccc3)c3ccccc3)CC2)cc1OC | 10.5 | 12.5 | 10.6 | 11.9
2 | COc1ccc(C[C@@H](O)/C=C/C=C/C(=O)NCc2ccccc2)cc1OC | 12.9 | 33.6 | 17.1 | 16.6
3 | COc1ccc(/C=C\c2cc(OC)c(OC)c(OC)c2)cc1O [COMBRETASTATIN A4] | 5.36 | 4.63 | 6.45 | 5.72
4 | COc1ccc(C[C@@H](O)/C=C/C=C/C(=O)NCc2ccc(Cl)cc2)cc1OC | 13.4 | 18.1 | 16.5 | 15.7
5 | COc1ccc(CNC(=O)/C=C/C=C/[C@H](O)Cc2ccc(OC)c(OC)c2)cc1 | 9.45 | 26.6 | 16.8 | 17.4
6 | O=C(/C=C/C=C/c1ccc2c(c1)OCO2)N1CCCCC1 [PIPERINE] | 19.2 | 13 | 11.9 | 10.2
7 | COc1ccc(C[C@@H](O)/C=C/C=C/C(=O)N2CCN(Cc3ccc4c(c3)OCO4)CC2)cc1OC | 8.25 | 12.3 | 7.58 | 8.23
8 | COc1ccc(C[C@@H](O)/C=C/C=C/C(=O)NCc2cc(OC)c(OC)c(OC)c2)cc1OC | 10.7 | 15.3 | 19.2 | 13.4

The next lines start with results.

Row | IC50 [1] [µM] | IC50 [2] [µM] | IC50 [4] [µM] | SMILES | IC50 [3] [µM]
9 | 12.6 | 14.7 | 9.92 | COc1ccc(C[C@@H](O)/C=C/C=C/C(=O)N2CCN(c3ncccn3)CC2)cc1OC | 10.8
10 | 20.6 | 20.2 | 18 | COc1ccc(C[C@@H](O)/C=C/C=C/C(=O)N2CCSCC2)cc1OC | 16.1
11 | 9.75 | 12 | 14.2 | COc1ccc(C[C@@H](O)/C=C/C=C/C(=O)N2CCN(c3ccccc3)CC2)cc1OC | 9.43
12 | 23.6 | 23.6 | 8.13 | COc1ccc(C[C@@H](O)/C=C/C=C/C(=O)N2CCN(c3ccccn3)CC2)cc1OC | 11.1
13 | 11.7 | 11.5 | 15.7 | CCN1CCN(C(=O)/C=C/C=C/[C@H](O)Cc2ccc(OC)c(OC)c2)CC1 | 10.8
14 | 16.4 | 16.2 | 17.9 | COc1ccc(C[C@@H](O)/C=C/C=C/C(=O)N2CCOCC2)cc1OC | 20.4
15 | 14.1 | 39.5 | 16.4 | COc1ccc(C[C@@H](O)/C=C/C=C/C(=O)N2CCCCC2)cc1OC | 11
16 | 14.6 | 12.9 | 13.8 | CCNC(=O)/C=C/C=C/[C@H](O)Cc1ccc(OC)c(OC)c1 | 9.43
17 | 16.5 | 17.1 | 22.2 | COc1ccc(C[C@@H](O)/C=C/C=C/C(=O)N2CCN(C)CC2)cc1OC | 18.9
18 | 14.1 | 26.2 | 24.4 | COc1ccc(C[C@@H](O)/C=C/C=C/C(=O)N2CCCC2)cc1OC | 12
